{"data": "Measurements of several laboratories", "cell line": "Jurkat", "observed": "cell growth or viability", "note": "Lines come from different studies, so protocols differ."}
{"SMILES": "COc1ccc(/C=C\\c2cc(OC)c(OC)c(OC)c2)cc1O", "IC50": "5 nM"}
{"SMILES": "COCCOCOc1cc(O)c(-c2cc(-c3ccc(C(=O)O)cc3)no2)cc1C12CC3CC(CC(C3)C1)C2", "test": "ATP luminescence", "setting": "24 h", "IC50": "1950 nM"}
{"SMILES": "CC(=O)O[C@H]1C(=O)[C@@]2(C)[C@H]([C@H](OC(=O)c3ccccc3)[C@]3(O)C[C@H](OC(=O)[C@H](O)[C@@H](NC(=O)c4ccccc4)c4ccccc4)C(C)=C1C3(C)C)[C@]1(OC(C)=O)CO[C@@H]1C[C@@H]2O", "setting": "72 h", "IC50": "2.8 nM"}
{"SMILES": "O=C1CCCCC1C1C2C=CC=CC1/C(=C/Cc1ccccc1)C2 (stereo not drawn)", "test": "flow cytometry", "IC50": "61 nM"}
{"SMILES": "CC(=O)O[C@H](C)C(=O)CCCCCCC(=O)Nc1ccccc1", "test": "thymidine uptake", "IC50": "> 100000 nM"}
{"SMILES": "CCCCCCCCC1=CC2C=CC=CC1C2C1CCCCC1=O (stereo not drawn)", "test": "flow cytometry", "IC50": "79 nM"}
{"SMILES": "CCCON(Cc1ccc(C(=O)NO)cc1)C(=O)Nc1ccccc1", "test": "ATP luminescence", "setting": "72 h", "IC50": "7090 nM"}
{"SMILES": "COCCOCOc1ccc(C(=O)/C=C/c2ccc(C(=O)O)cc2)cc1C12CC3CC(CC(C3)C1)C2", "test": "ATP luminescence", "setting": "24 h", "IC50": "1800 nM"}
{"SMILES": "COc1cc(/C=C/C(=O)CC(=O)/C=C/c2ccc(O)c(OC)c2)ccc1O", "test": "MTT", "setting": "48 h", "IC50": "28.9 µg/mL"}
{"SMILES": "O=C1CCCCC1C1C2C=CC=CC1C(C1CC1)=C2 (stereo not drawn)", "test": "flow cytometry", "IC50": "39 nM"}
{"SMILES": "CCCCN(Cc1ccc(C(=O)NO)cc1)C(=O)Nc1ccccc1", "test": "ATP luminescence", "setting": "72 h", "IC50": "7410 nM"}
{"SMILES": "CC[C@]1(O)C[C@H]2CN(CCc3c([nH]c4ccccc34)[C@@](C(=O)OC)(c3cc4c(cc3OC)N(C=O)[C@H]3[C@@](O)(C(=O)OC)[C@H](OC(C)=O)[C@]5(CC)C=CCN6CC[C@]43[C@@H]65)C2)C1", "test": "MTT", "IC50": "1.1 nM"}
{"SMILES": "CCCCCC/C=C1\\CC2C=CC=CC1C2C1CCCCC1=O (stereo not drawn)", "test": "flow cytometry", "IC50": "29 nM"}
{"SMILES": "COc1cccc2c1C(=O)c1c(O)c3c(c(O)c1C2=O)C[C@@](O)(C(=O)CO)C[C@@H]3O[C@H]1C[C@H](N)[C@H](O)[C@H](C)O1", "test": "MTT", "setting": "48 h", "IC50": "2.5 µg/mL"}
{"SMILES": "C[C@@H](O)C(=O)CCCCCCC(=O)Nc1ccccc1", "test": "thymidine uptake", "IC50": "92000 nM"}
